ChEMBL document CHEMBL4145447, “4-arylamidobenzyl substituted 5-bromomethylene-2(5H)-furanones for chronic bacterial infection” (Eur J Med Chem, 2018)
Active and inactive are the calls of the source. The calls are words filed in the database; no cut-off is given here.

Legend:
[1] = Cytotoxicity against mouse RAW264.7 cells assessed as cell viability at 10 uM after 48 hrs by MTT assay relative to control; type: cell-based; conditions: read-out: Activity
Outline: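 MTT viability: RAW264.7 cells (4 × 10^4/well) in DMEM + 10% FBS exposed to compounds diluted in DMEM for 48 h. MTT 0.5 mg/mL added for 4 h in the dark, formazan dissolved in DMSO, read at 570 nm. Viability = treated/medium-only control × 100; three independent experiments.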

[2] = target: Elastase (Pseudomonas aeruginosa (strain ATCC 15692 / PAO1 / 1C / PRS 101 / LMG12228)) (UniProt P14756); test: Inhibition of Pseudomonas aeruginosa PAO1 GFP-fused quorum sensing lasB at 10 uM measured every 15 mins up to 12 hrs by GFP reporter gene assay relative to control
Outline: (§1)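 GFP reporter strains of P. aeruginosa PAO1 (lasB-, rhlA- or pqsA-promoter fused to unstable gfp(ASV)) grown overnight in LB at 37 °C, 200 rpm, 18 h, then diluted 1:100. Culture mixed 1:1 with compound diluted in LB from 10 mM DMSO stock (0.1% DMSO final). Fluorescence (ex 485/em 528 nm) read every 15 min at 37 °C for ≥12 h.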

RAW264.7 [3] = test: Anti-inflammatory activity in mouse RAW264.7 cells assessed as inhibition of LPS-induced TNF-alpha production by measuring TNF-alpha level at 10 uM preincubated for 2 hrs followed by LPS stimulation and measured after 12 hrs by ELISA (reference value: 21561.3 +/- 857 pg/ml); type: functional
RAW264.7 [4] = test: Anti-inflammatory activity in mouse RAW264.7 cells assessed as inhibition of LPS-induced NO production at 10 uM preincubated for 2 hrs followed by LPS stimulation and measured after 48 hrs by Griess method relative to control; type: functional
Outline: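 RAW264.7 cells seeded at 5 × 10^4/well and cultured 18 h, then given 10 µM compound plus LPS 100 ng/mL for 48 h at 37 °C. Supernatant mixed 1:1 with Griess reagent (1% sulfanilamide, 0.1% naphthylethylenediamine in 5% phosphoric acid) for 10 min; nitrite read at OD540.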

Pseudomonas aeruginosa = test: Growth inhibition of Pseudomonas aeruginosa PAO1 at 5 to 100 uM measured every 15 mins up to 12 hrs; type: organism-based; conditions: in vitro
Outline: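 Growth of P. aeruginosa PAO1 was run like the reporter assay. The overnight LB culture was diluted in fresh LB and mixed in equal parts with compound diluted in LB, then growth was monitored in 96-well plates.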

[5] = target: T1, Peroxisome proliferator-activated receptor gamma (Mus musculus) (UniProt P37238); test: Agonist activity at PPARgamma in mouse RAW264.7 cells assessed as inhibition of LPS-induced IkB-alpha phosphorylation at Ser32/36 residues at 10 uM preincubated for 1 hr followed by LPS stimulation and measured after 4 hrs by Western blot analysis; type: cell-based
T1 sequence (whole entry): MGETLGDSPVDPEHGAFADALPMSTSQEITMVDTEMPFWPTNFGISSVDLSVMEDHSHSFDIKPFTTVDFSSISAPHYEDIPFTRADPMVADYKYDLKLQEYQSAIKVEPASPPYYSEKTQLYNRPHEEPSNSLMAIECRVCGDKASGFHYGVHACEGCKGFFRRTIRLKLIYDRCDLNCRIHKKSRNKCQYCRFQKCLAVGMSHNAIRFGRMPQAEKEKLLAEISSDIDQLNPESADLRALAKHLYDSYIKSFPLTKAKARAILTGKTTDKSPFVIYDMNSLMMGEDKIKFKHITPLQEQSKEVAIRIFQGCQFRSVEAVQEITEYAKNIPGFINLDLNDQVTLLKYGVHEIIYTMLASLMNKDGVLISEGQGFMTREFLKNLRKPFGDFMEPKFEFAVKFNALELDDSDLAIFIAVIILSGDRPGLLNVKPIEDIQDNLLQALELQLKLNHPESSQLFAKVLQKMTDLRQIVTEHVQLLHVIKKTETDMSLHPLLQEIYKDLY
Outline: (§2)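 Western blot: RAW264.7 cells (2 × 10^6/well) pretreated 1 h with compound (10 µM), antagonist GW9662 (5 µM) where stated, then LPS 500 ng/mL for 4 h. Lysis on ice with PMSF, BCA-normalised protein on SDS gels, PVDF transfer, milk block, phospho- and total-protein primary antibodies, HRP secondary, ECL detection. Densitometry normalised to internal control; n = 3.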

[6] = target: T1, Peroxisome proliferator-activated receptor gamma (Mus musculus); test: Agonist activity at PPARgamma in mouse RAW264.7 cells assessed as inhibition of LPS-induced ERk1/2 phosphorylation at Thr202/Tyr204 residues at 10 uM preincubated for 1 hr followed by LPS stimulation and measured after 4 hrs in presence of PPARgamma antagonist GW9662 by Western blot analysis; type: cell-based; outline: as §2
[7] = target: T1, Peroxisome proliferator-activated receptor gamma (Mus musculus); test: Agonist activity at PPARgamma in mouse RAW264.7 cells assessed as inhibition of LPS-induced IkB-alpha phosphorylation at Ser32/36 residues at 10 uM preincubated for 1 hr followed by LPS stimulation and measured after 4 hrs in presence of PPARgamma antagonist GW9662 by Western blot analysis; type: cell-based; outline: as §2
Mus musculus = test: Anti-inflammatory activity in LPS-induced sepsis shock mouse model assessed as survival rate at 5 mg/kg, iv pretreated daily for 5 days followed LPS treatment on day 5 at 1 hr post last dose and measured after 7 days relative to control; type: functional
Outline: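 Male SPF mice, randomly grouped, dosed i.v. with compound dissolved in DMSO and diluted in physiological saline; vehicle group given a similar volume. LPS was injected on day 5, 1 h after the last administration. Survival was recorded every 12 h for 7 days after LPS, with 11 animals per group per figure legend.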

[8] = target: T2, Anthranilate--CoA ligase (Pseudomonas aeruginosa (strain ATCC 15692 / DSM 22644 / CIP 104116 /JCM 14847 / LMG 12228 / 1C / PRS 101 / PAO1)) (UniProt Q9I4X3); test: Inhibition of Pseudomonas aeruginosa PAO1 GFP-fused quorum sensing pqsA measured every 15 mins up to 12 hrs by GFP reporter gene assay; outline: as §1
T2 sequence (whole entry): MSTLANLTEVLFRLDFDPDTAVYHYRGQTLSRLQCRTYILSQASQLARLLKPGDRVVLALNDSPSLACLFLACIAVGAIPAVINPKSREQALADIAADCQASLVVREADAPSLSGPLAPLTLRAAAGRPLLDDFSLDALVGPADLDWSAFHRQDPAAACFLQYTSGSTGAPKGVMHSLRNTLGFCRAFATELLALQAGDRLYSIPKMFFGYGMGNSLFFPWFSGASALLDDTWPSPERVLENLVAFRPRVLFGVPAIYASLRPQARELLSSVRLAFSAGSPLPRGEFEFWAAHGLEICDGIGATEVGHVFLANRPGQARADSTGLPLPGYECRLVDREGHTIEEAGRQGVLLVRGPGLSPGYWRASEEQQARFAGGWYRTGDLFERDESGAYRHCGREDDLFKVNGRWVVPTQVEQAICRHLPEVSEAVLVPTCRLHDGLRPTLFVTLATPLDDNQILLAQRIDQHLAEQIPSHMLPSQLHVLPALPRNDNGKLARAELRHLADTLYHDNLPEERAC

Elastase (Pseudomonas aeruginosa (strain ATCC 15692 / PAO1 / 1C / PRS 101 / LMG12228)), sequence (P14756 198-498 limits assumed): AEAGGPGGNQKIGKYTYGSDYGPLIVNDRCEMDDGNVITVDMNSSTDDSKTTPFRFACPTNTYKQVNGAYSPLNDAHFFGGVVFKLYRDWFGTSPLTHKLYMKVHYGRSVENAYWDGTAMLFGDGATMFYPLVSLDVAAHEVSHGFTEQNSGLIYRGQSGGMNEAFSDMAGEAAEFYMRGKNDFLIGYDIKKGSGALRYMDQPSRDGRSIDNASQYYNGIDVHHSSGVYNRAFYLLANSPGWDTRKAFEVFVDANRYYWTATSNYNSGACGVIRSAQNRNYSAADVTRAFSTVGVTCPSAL

Structure (SMILES)	viability at 48 h, 10 µM [1] [%]	inhibition [2] [%]	Activity (RAW264.7 [3]) [pg/mL]	inhibition at 10 µM (RAW264.7 [4]) [%]	growth inhibition (GI) (Pseudomonas aeruginosa)	inhibition [5]	inhibition [6]	inhibition [7]	survival at 5 mg/kg (Mus musculus) [%]	inhibition [8]
O=C(C=Cc1ccccc1)Nc1ccc(CC2=CC(=O)O/C2=C/Br)cc1	104	11.8	15037.3	70	Non-Toxic	Active	inactive	inactive	–	–
O=C(Cc1ccc(F)cc1)Nc1ccc(CC2=CC(=O)OC2=CBr)cc1	97	15.2	13362.7	73.7	Non-Toxic	Active	inactive	inactive	36.5	Dose-dependent effect
